Test results as given in ChEMBL document CHEMBL1157465, “Design, synthesis, and biological evaluation of novel 3-aryl-4-(1H-indole-3yl)-1,5-dihydro-2H-pyrrole-2-ones as vascular endothelial growth factor receptor (VEGF-R) inhibitors” (J Med Chem, 2008).

Legend:
[1] = target: T1, NUAK family SNF1-like kinase 1 (Homo sapiens, UniProt O60285); experiment: Inhibition of human recombinant ARK5
T1 sequence (O60285 whole entry): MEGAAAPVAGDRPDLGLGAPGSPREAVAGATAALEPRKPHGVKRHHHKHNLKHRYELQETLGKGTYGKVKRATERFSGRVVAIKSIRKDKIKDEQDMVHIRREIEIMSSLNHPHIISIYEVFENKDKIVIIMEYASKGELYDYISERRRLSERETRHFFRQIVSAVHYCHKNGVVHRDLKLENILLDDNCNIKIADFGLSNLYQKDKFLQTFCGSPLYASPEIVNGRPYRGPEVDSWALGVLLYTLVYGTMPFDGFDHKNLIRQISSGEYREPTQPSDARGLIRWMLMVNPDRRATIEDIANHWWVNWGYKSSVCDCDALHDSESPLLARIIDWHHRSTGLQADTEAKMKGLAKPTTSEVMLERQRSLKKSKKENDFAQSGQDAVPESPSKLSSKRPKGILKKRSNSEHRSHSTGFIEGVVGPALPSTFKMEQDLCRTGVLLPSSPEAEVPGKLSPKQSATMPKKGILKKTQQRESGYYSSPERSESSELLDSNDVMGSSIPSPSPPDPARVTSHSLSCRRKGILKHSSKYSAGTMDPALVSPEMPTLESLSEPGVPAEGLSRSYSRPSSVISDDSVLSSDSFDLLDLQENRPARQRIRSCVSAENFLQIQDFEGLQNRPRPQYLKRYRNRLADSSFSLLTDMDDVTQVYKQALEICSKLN
How it was run: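 Human ARK5 made in Sf9 cells by baculovirus (GST- or His-tagged, affinity-purified) and read by autophosphorylation in a 33PanQinase radiometric assay. Buffer: 60 mM HEPES-NaOH pH 7.5, 3 mM MgCl2, 3 mM MnCl2, 3 µM orthovanadate, 1.2 mM DTT, PEG20000 and 1 µM [γ-33P]ATP.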

[2] = target: Proto-oncogene tyrosine-protein kinase Src (Homo sapiens, UniProt P12931); experiment: Inhibition of human recombinant SRC
Proto-oncogene tyrosine-protein kinase Src, sequence (P12931 2-536 limits assumed): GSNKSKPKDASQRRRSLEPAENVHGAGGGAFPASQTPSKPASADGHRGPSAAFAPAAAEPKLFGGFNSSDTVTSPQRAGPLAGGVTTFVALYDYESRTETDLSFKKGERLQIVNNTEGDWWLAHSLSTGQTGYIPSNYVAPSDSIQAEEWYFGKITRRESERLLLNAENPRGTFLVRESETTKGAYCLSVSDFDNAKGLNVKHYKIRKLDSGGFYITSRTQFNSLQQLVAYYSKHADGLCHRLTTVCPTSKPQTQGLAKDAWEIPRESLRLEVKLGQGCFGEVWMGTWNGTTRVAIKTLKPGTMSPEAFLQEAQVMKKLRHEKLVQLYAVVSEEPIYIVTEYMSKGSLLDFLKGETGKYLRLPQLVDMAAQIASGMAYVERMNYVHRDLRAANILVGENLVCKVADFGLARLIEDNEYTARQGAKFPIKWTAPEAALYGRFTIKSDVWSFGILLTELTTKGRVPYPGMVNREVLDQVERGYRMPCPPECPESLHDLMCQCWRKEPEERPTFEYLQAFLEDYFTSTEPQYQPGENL
How it was run: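 Human kinases expressed in Sf9 cells via baculovirus as GST or His fusions and affinity purified. 33PanQinase assay in 60 mM HEPES-NaOH pH 7.5, 3 mM MgCl2, 3 mM MnCl2, 3 µM orthovanadate, 1.2 mM DTT, 1 µM [γ-33P]ATP, 1% DMSO; 30 °C, 80 min. Substrates: poly(Glu,Tyr) 4:1 for ERBB2, IGF1-R and SRC; poly(Ala,Glu,Lys,Tyr) 6:2:5:1 for FLT3. IC50 from 10 concentrations by scintillation counting.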

[3] = target: Cyclin-dependent kinase 4/cyclin D1 (Homo sapiens, UniProt P11802); experiment: Inhibition of human recombinant CDK4/cyclin D1; format: protein-complex assay
Cyclin-dependent kinase 4/cyclin D1, sequence (P11802 whole entry): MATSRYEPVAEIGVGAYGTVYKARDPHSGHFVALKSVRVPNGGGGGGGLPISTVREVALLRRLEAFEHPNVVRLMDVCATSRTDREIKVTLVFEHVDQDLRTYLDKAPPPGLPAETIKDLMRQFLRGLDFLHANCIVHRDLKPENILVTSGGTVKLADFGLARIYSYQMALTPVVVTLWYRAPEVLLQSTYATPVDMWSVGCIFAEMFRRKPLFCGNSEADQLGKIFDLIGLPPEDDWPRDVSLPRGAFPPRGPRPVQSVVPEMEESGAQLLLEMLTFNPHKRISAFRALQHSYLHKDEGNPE
Cyclin-dependent kinase 4/cyclin D1, sequence (P24385 whole entry, further chain): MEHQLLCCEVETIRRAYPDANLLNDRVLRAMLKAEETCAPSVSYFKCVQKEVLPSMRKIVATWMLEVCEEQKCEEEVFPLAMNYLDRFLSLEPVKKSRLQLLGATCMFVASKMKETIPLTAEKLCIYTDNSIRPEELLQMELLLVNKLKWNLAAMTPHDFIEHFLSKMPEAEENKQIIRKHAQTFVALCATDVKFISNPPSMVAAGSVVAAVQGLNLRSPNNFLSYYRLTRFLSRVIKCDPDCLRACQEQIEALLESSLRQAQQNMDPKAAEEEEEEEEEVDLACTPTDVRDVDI
How it was run: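 CDK4/CycD1 (human, baculovirus/Sf9, affinity-purified) with Rb-CTF as substrate. The radiometric FlashPlate assay held 1 µM [γ-33P]ATP in HEPES-NaOH pH 7.5 with 3 mM MgCl2 and 3 mM MnCl2.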

Angiopoietin-1 receptor = Angiopoietin-1 receptor (Homo sapiens, UniProt Q02763); experiment: Inhibition of human recombinant TIE2
Angiopoietin-1 receptor, sequence (Q02763 whole entry, the tested form may be a part): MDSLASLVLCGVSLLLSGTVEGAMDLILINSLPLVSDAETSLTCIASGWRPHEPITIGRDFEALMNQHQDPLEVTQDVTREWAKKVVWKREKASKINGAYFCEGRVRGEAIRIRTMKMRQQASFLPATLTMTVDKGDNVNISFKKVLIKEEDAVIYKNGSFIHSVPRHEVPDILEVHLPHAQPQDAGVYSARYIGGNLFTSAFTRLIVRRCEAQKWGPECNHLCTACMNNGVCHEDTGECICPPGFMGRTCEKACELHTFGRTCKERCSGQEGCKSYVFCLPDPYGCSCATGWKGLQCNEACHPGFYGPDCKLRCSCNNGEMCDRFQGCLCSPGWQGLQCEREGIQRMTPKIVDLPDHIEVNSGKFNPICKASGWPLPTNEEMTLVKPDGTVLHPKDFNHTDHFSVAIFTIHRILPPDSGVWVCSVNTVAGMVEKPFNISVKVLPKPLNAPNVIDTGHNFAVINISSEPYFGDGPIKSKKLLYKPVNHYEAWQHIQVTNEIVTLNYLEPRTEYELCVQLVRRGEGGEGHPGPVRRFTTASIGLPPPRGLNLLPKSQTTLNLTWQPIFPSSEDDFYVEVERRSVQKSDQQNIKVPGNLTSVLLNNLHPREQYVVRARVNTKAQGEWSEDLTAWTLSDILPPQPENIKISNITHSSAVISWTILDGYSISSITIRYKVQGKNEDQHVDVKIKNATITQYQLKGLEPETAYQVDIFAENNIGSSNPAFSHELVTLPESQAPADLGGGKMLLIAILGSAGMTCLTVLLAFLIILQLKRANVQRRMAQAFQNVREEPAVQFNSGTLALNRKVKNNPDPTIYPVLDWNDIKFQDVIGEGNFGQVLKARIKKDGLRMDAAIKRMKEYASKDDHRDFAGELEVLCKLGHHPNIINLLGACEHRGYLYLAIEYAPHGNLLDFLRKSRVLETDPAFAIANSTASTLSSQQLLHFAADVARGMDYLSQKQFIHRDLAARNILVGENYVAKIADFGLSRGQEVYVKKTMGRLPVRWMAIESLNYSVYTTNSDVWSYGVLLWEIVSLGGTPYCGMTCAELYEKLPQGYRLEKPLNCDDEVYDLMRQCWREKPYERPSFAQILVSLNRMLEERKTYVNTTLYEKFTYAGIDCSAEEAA
How it was run: (§1)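 Recombinant human tyrosine kinases (EPHB4, TIE2, VEGF-R2, VEGF-R3), expressed in Sf9 insect cells as GST- or His-fusions, with poly(Glu,Tyr) 4:1 as substrate. Conditions: 1 µM [γ-33P]ATP, pH 7.5 HEPES buffer with Mg/Mn, DTT and vanadate, 30 °C for 80 min, 1% DMSO. Ten concentrations were tested and IC50 came from scintillation counting of incorporated 33P.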

Homo sapiens [4] = species: Homo sapiens; experiment: Antiangiogenic activity in VEGF-induced HLMEC assessed as number of sprouts per bead at 2.6 uM after 24 hrs by sprouting assay; format: functional
How it was run: (§2)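 HLMEC seeded on cytodex-3 microcarrier beads and embedded in 3D fibrinogen gel with 20 ng/mL VEGF plus compound at a final 1.3 or 2.6 µM (from 1 mM DMSO stock). Gel polymerised with 0.65 U/mL thrombin and overlaid with MCDB131, 5% FCS, 5% human serum and 200 U/mL Trasylol. Negative control: gel without growth factors. After 24 h, fixed in 1% PFA; sprouts per 50 beads counted microscopically. Triplicates per condition, n = 9 experiments.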

Homo sapiens [5] = species: Homo sapiens; experiment: Antiangiogenic activity in VEGF-induced HLMEC assessed as sprouts per bead at 1.3 uM after 24 hrs by sprouting assay; format: functional; how it was run: as §2
[6] = target: Vascular endothelial growth factor receptor 2 (Homo sapiens, UniProt P35968); experiment: Inhibition of human recombinant VEGFR2; how it was run: as §1
Vascular endothelial growth factor receptor 2, sequence (P35968 whole entry): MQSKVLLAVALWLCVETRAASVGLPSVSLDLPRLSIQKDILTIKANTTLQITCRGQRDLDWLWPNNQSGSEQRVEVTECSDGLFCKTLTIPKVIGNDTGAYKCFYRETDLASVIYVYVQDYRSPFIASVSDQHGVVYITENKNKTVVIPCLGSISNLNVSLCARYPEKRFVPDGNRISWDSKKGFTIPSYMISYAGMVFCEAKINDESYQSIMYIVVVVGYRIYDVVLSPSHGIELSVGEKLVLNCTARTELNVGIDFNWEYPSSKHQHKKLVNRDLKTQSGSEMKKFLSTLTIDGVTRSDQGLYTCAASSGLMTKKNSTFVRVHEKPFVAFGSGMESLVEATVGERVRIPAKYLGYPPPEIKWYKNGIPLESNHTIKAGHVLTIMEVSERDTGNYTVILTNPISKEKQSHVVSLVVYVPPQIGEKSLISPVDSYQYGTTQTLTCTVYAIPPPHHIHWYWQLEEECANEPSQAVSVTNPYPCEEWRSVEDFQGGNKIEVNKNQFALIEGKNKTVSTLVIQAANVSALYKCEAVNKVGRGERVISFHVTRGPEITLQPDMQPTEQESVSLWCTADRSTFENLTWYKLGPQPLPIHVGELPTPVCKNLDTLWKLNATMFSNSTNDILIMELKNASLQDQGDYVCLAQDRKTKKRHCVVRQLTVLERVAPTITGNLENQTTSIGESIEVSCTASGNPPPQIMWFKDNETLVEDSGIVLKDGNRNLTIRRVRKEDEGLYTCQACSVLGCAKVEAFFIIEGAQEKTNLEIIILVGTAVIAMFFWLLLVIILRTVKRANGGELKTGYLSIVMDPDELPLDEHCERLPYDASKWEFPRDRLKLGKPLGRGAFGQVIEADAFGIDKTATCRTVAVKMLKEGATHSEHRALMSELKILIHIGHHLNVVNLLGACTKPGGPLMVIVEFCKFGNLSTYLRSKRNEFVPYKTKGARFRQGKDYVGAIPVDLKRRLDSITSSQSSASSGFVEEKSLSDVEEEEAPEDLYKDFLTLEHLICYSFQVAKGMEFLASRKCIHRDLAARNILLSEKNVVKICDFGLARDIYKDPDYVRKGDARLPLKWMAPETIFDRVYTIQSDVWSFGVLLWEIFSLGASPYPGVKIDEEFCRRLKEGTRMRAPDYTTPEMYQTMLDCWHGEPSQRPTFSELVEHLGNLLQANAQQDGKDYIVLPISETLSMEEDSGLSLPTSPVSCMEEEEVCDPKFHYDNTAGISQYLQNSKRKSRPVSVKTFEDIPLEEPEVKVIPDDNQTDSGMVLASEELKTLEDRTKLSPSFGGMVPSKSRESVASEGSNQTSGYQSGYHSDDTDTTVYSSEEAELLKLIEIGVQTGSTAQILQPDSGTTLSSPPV

Aurora kinase B = Aurora kinase B (Homo sapiens, UniProt Q96GD4); experiment: Inhibition of human recombinant Aurora B
Aurora kinase B, sequence (Q96GD4 whole entry): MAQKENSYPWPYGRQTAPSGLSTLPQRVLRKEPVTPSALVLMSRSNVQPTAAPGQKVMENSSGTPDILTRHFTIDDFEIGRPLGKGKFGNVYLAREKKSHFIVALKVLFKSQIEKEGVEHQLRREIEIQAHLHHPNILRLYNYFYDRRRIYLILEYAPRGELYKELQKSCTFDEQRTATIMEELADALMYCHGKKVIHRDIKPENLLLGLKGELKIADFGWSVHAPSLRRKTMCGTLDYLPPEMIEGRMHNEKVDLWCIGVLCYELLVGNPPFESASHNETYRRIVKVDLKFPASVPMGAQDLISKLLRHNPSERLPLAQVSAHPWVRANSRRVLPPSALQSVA
How it was run: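 Aurora-A or Aurora-B, human cDNA expressed in Sf9 cells as tagged recombinant protein, phosphorylating Tetra(LRRWSLG). Reactions used 60 mM HEPES pH 7.5, Mg2+/Mn2+ (3 mM each), 1.2 mM DTT, vanadate and 1 µM [γ-33P]ATP, ran 80 min at 30 °C and were stopped with 2% H3PO4.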

[7] = target: Platelet-derived growth factor receptor beta (Homo sapiens, UniProt P09619); experiment: Inhibition of human recombinant PDGFRbeta
Focal adhesion kinase 1 = Focal adhesion kinase 1 (Homo sapiens, UniProt Q05397); experiment: Inhibition of human recombinant FAK
Focal adhesion kinase 1, sequence (Q05397 whole entry): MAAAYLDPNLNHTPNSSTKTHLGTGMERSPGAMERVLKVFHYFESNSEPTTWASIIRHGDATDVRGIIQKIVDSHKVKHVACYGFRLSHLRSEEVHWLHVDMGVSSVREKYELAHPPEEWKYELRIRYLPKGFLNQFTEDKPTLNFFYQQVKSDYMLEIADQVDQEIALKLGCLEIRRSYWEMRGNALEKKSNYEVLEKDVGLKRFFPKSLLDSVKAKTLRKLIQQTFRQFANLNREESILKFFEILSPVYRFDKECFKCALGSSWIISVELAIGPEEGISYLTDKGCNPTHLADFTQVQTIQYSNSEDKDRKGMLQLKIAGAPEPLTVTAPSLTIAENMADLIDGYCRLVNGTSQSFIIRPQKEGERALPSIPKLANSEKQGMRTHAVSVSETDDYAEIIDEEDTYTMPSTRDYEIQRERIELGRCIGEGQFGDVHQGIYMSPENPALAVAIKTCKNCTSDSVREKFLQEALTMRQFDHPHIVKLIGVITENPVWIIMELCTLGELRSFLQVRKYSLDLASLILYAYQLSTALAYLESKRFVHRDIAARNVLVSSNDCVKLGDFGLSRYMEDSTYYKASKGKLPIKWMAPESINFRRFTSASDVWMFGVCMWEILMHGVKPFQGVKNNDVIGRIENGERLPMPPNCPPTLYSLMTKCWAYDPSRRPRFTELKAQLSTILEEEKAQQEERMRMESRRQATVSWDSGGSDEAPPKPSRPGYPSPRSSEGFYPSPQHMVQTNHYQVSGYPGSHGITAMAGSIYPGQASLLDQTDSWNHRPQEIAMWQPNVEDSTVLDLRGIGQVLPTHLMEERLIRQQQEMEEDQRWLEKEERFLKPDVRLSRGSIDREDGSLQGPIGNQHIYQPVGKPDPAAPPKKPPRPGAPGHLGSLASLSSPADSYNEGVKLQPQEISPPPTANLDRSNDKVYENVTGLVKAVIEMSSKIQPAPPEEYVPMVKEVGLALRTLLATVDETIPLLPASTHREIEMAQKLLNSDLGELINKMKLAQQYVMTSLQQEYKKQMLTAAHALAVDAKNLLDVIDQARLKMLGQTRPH

[8] = target: Mitogen-activated protein kinase kinase kinase 8 (Homo sapiens, UniProt P41279); experiment: Inhibition of human recombinant COT
How it was run: (§3)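 Human kinases expressed in Sf9 cells by baculovirus as GST or His fusions and affinity purified. Radiometric 33PanQinase assay: 60 mM HEPES-NaOH pH 7.5, 3 mM MgCl2, 3 mM MnCl2, 3 µM orthovanadate, 1.2 mM DTT, 1 µM [γ-33P]ATP, 50-400 ng enzyme, 1% DMSO; 30 °C, 80 min. Substrates: B-Raf-VE, MEK1 KM; CDK2/CycA, histone H1; CK2-A1, casein; COT, autophosphorylation. IC50 from 10 concentrations; 33Pi incorporation by scintillation.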

Homo sapiens [9] = species: Homo sapiens; experiment: Induction of apoptosis in HDMEC assessed as cleaved caspase 3 at 1.3 uM after 24 hrs; format: functional
How it was run: (§4)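 HDMEC incubated 24 h with compound. Adherent cells and supernatant harvested together, stained with an antibody to cleaved caspase-3, and analysed by FACS as percent apoptotic cells. Three independent repeats.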

Homo sapiens [10] = species: Homo sapiens; experiment: Induction of apoptosis in HDMEC assessed as cleaved caspase 3 at 2.6 uM after 24 hrs; format: functional; how it was run: as §4
[11] = target: Serine/threonine-protein kinase B-raf (Homo sapiens, UniProt P15056, V600E); experiment: Inhibition of human recombinant B-Raf-V600E mutant; how it was run: as §3
[12] = target: Cyclin-dependent kinase 2 (Homo sapiens, UniProt P24941); experiment: Inhibition of human recombinant CDK2/cyclin A; how it was run: as §3
Insulin receptor = Insulin receptor (Homo sapiens, UniProt P06213); experiment: Inhibition of human recombinant INS-R
Ephrin type-B receptor 4 = Ephrin type-B receptor 4 (Homo sapiens, UniProt P54760); experiment: Inhibition of human recombinant EPHB4; how it was run: as §1
[13] = target: Hepatocyte growth factor receptor (Homo sapiens, UniProt P08581); experiment: Inhibition of human recombinant MET

| SMILES | IC50 [1] | IC50 [2] | IC50 (Angiopoietin-1 receptor) | IC50 [6] | IC50 (Aurora kinase B) | IC50 [3] | Activity (Homo sapiens [4]) | inhibition (Homo sapiens [5]) | IC50 [7] | IC50 (Focal adhesion kinase 1) | IC50 [8] | Activity (Homo sapiens [9]) | Activity (Homo sapiens [10]) | IC50 [11] | IC50 [12] | IC50 (Insulin receptor) | IC50 (Ephrin type-B receptor 4) | IC50 [13] |
| --- | --- | --- | --- | --- | --- | --- | --- | --- | --- | --- | --- | --- | --- | --- | --- | --- | --- | --- |
| COc1cc(C2=C(c3cn(CC(O)CO)c4ccccc34)CNC2=O)cc(OC)c1OC (configuration not stated) | 34 µM | – | 25 µM | 4.2 µM | – | – | – | – | 40 µM | – | – | – | – | – | – | – | – | – |
| COc1ccc(C2=C(c3c[nH]c4ccccc34)C(=O)NC2)cc1 | 2 µM | – | – | 13 µM | 4.9 µM | 35 µM | – | – | – | – | – | – | – | – | – | – | – | – |
| COc1cc(C2=C(c3cn(C)c4ccccc34)C(=O)NC2)cc(OC)c1OC | 4.9 µM | – | – | 15 µM | 9.8 µM | 40 µM | – | – | – | 50 µM | – | – | – | 50 µM | 42 µM | 47 µM | – | – |
| COc1cc(C2=C(c3cn(COC(C)(C)C)c4ccccc34)CNC2=O)cc(OC)c1OC | – | 4.4 µM | 11 µM | 4.4 µM | 43 µM | 27 µM | – | – | 38 µM | 28 µM | 9.6 µM | – | – | 38 µM | 23 µM | 27 µM | 20 µM | 29 µM |

More lines, main results first:

| IC50 [1] | IC50 [2] | IC50 (Angiopoietin-1 receptor) | IC50 [6] | IC50 (Aurora kinase B) | SMILES | IC50 [3] | Activity (Homo sapiens [4]) | inhibition (Homo sapiens [5]) | IC50 [7] | IC50 (Focal adhesion kinase 1) | IC50 [8] | Activity (Homo sapiens [9]) | Activity (Homo sapiens [10]) | IC50 [11] | IC50 [12] | IC50 (Insulin receptor) | IC50 (Ephrin type-B receptor 4) | IC50 [13] |
| --- | --- | --- | --- | --- | --- | --- | --- | --- | --- | --- | --- | --- | --- | --- | --- | --- | --- | --- |
| 1.8 µM | 41 µM | 34 µM | 11 µM | 2.1 µM | COc1cc(C2=C(c3c[nH]c4ccccc34)C(=O)NC2)cc(OC)c1OC | 30 µM | 2.56 | 34% | – | – | – | – | – | – | – | – | – | – |
| – | 14 µM | 5.2 µM | 0.031 µM | 46 µM | COc1cc(C2=C(c3c[nH]c4ccccc34)CNC2=O)cc(OC)c1OC | – | 0.27 | 88% | – | 9.5 µM | 32 µM | 25% | 42.1% | – | – | – | – | – |
